In PubChem BioAssay:
Activity calls are given as the source filed them.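 Rule for the calls, unless noted: active = visually confirmed hit in the image check and inhibition above 20%; inconclusive = visually confirmed hit but inhibition not above 20%; inactive = no visual hit in the image check.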

What was measured:
[1] = inhibitors of TNFa-induced NFkB p65 translocation, primary screen, imaging, HUVEC, MLSMR starter and 10KST1 sets (AID 438;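 active = inhibition above 20% together with a positive visual image hit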;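 note: compound added about 3h40 before a 20 min TNFalpha stimulation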;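 for inhibition: signal is the nuclear over cytoplasmic p65 intensity ratio per well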); settings: HUVEC TNFa-induced p65 nuclear translocation; cell count: measured here: nuclei count (cytotoxicity indicator), at 2.08 µM; inhibition: at 2 µM, stronger effect = higher value, 0% TNFa-plus-vehicle, 100% no-TNFa wells
[2] = inhibitors of mutant huntingtin aggregation, primary screen, imaging, exon1htt(103Q)mCFP cells, high-content imaging (AID 483;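 active = visual image review flags a hit and inhibition of aggregation exceeds 20%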;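 note: compound exposure lasted 3 days before fixation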;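 for nuclei count: percent of the per-plate median nuclei count of sample wells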); settings: exon1htt(103Q)mCFP cell line, aggregate imaging, at 2 µM; inhibition of aggregation: stronger effect = higher value; nuclei count: measured here: cell count, toxicity
[3] = inhibitors of E-selectin induction by TNFa, primary screen, imaging, HUVEC, immunofluorescence, MLSMR starter and 10KST1 sets (AID 487); settings: HUVEC TNFalpha-induced E-selectin immunofluorescence imaging, at 2 µM; inhibition: stronger effect = higher value; nuclei count: measured here: cell number, toxicity;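 for inhibition: signal is fraction of cell area covered by stained E-selectin grains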;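 for nuclei count: 100% = median nuclei count of all wells on the same plate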
[4] = target: Voltage-gated potassium channel subunit beta-2 (Rattus norvegicus) (UniProt P62483); test: KvBeta enzyme negative modulators, primary screen, biochemical, NADPH fluorescence (AID 622;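 active = fluorescence slope higher than the sample average by over 3 SD, cut at about -0.22 in these data, passing the limit was not always enough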;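 note: slope of raw intensity against log time taken from 70 to 1610 s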); settings: recombinant KvBeta, 4-cyanobenzaldehyde reduction, at 10 µM, stronger effect = higher value
[5] = target: Voltage-gated potassium channel subunit beta-2 (Rattus norvegicus) (UniProt P62483); test: KvBeta positive modulators, primary screen, biochemical, NADPH fluorescence (AID 623;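 active = NADPH fluorescence slope more negative than the mean of all samples by about 3 SD, 99.7% confidence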;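 note: fluorescence intensity change per second fitted from 20 to 320 s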); settings: Recombinant KvBeta, NADPH fluorescence decrease slope, 10 min; at 10 µM; stronger effect = lower value
[6] = target: Muscarinic acetylcholine receptor M4 (Homo sapiens) (UniProt P08173); test: compounds altering M4/GIRK thallium flux, either direction, primary screen, M4 allosteric agonist project, cell-based, HEK293 M4/GIRK, BTC-AM (AID 625;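 active = fluorescence slope after compound addition differing from the mean of all tested samples at 99.7% confidence, mostly higher but some lower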;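 note: thallium influx through GIRK channels coupled to M4 in HEK293 cells with BTC-AM dye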); settings: at 10 µM, actives lie on both sides
In short: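 Material: HEK293 cells with M4 receptor and GIRK channels; Times: cells overnight at 37 °C, BTC-AM loading 1 h, reads 2 min total; Technique: kinetic BTC-AM fluorescence sampled at 1 Hz, 10 s pre-addition baseline; Read-out basis: slope over 15–24 s of trace normalized to starting intensity; Controls: carbachol positive, DMSO negative.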

[7] = inhibitors of Sendai virus-induced IRF3 signaling, primary screen, TLR/RLR signaling modifier project, cell-based, Sendai virus stimulus, luciferase, 10K MLSCN set (AID 602276;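 active = inhibition at or above 50% at 10 µM; inactive = inhibition below 50%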;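 note: firefly luciferase from ISG56 promoter only with Renilla not read in this screen; 0% = Sendai virus plus DMSO and 100% = medium plus DMSO without virus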); settings: HEK293 RL24 IRF3 luciferase reporter, at 10 µM, stronger effect = higher value
[8] = inhibitors of poly I:C-induced TLR3 signaling, primary screen, cell-based, poly I:C stimulus, luciferase, 10K MLSCN set (AID 602277;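 active = inhibition of the reporter signal at or above 50%; inactive = inhibition below 50%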); settings: HEK293-TLR3 RL24 IRF3 luciferase reporter, at 10 µM, stronger effect = higher value

Sequence of Muscarinic acetylcholine receptor M4 (Homo sapiens) (P08173 whole entry, looked up): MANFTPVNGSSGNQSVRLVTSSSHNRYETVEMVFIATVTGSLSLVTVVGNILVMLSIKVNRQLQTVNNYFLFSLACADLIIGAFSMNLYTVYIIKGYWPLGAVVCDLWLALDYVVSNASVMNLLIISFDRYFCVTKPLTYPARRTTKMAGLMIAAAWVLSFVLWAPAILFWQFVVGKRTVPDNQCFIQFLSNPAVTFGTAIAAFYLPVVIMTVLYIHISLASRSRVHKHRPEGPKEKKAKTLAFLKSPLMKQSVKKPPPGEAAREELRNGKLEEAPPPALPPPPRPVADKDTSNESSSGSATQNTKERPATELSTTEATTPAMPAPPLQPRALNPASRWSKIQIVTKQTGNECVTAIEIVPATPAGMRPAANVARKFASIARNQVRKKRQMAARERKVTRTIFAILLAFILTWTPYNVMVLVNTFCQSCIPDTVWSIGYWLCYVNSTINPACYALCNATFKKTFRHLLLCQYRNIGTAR
Sequence of Voltage-gated potassium channel subunit beta-2 (Rattus norvegicus) (P62483 whole entry, looked up): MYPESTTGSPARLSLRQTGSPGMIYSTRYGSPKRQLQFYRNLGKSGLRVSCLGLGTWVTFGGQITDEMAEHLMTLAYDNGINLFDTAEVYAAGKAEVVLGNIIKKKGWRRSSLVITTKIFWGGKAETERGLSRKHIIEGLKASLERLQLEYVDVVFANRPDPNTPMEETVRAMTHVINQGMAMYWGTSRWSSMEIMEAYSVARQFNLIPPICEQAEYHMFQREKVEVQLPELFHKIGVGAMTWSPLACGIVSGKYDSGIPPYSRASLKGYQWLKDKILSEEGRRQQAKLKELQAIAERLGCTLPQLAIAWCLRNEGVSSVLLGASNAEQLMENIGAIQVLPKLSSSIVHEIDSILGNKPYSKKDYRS

SMILES	cell count [1]	inhibition [1]	inhibition of aggregation [2]	nuclei count [2]	inhibition [3]	nuclei count [3]	fluorescence slope [4]	NADPH fluorescence slope [5]	fluorescence slope [6]	inhibition [7]	inhibition [8]
Cc1ccccc1S(=O)(=O)Cc1ccc(C(=O)NCc2cccnc2)o1	596	-2.3% (inactive)	9% (inactive)	105%	9.8% (inactive)	112%	-0.546 (inactive)	4e-05 (inactive)	0.00552 (inactive)	16.7% (inactive)	19.4% (inactive)
COc1ccc(CNC(=O)c2cc(-c3ccc(OC)c(OC)c3)on2)cc1	383	-7.2% (inactive)	2% (inactive)	104%	21.5% (inactive)	110%	-0.206 (inactive)	-1.8e-05 (inactive)	0.00919 (inactive)	15.2% (inactive)	-6.13% (inactive)
O=C(CSc1nnc(-c2cccs2)o1)N1CCOCC1	280	-13.9% (inactive)	-11.6% (inactive)	88.7%	-6.3% (inactive)	118%	-0.539 (inactive)	-3.4e-05 (inactive)	0.0054 (inactive)	-8.48% (inactive)	-10.8% (inactive)
COc1ccc(N2CCN(C(=O)CSc3ccccc3N)CC2)cc1	334	-3% (inactive)	7.8% (inactive)	96.1%	-18.9% (inactive)	106%	-0.501 (inactive)	-0.00016 (inactive)	0.00478 (inactive)	4.54% (inactive)	22.7% (inactive)
Cc1ccc(NC(=O)N2CCC(c3nc4c(nnn4Cc4cccc(Cl)c4)c(=O)[nH]3)CC2)cc1	811	-4.8% (inactive)	-2.1% (inactive)	55.6%	-3.8% (inactive)	124%	-0.569 (inactive)	-7.6e-06 (inactive)	0.00576 (inactive)	8.55% (inactive)	21.7% (inactive)
CCOc1cc(C2C(C#N)=C(N)OC(C)=C2C(C)=O)cc(Br)c1O (stereo not drawn)	235	11% (inactive)	-9.7% (inactive)	95.5%	-29.3% (inactive)	97.7%	-0.252 (inactive)	-2.9e-05 (inactive)	0.00684 (inactive)	12.3% (inactive)	20.1% (inactive)
COc1ccc(OC(C)C(=O)N2CC(C)OC(C)C2)cc1 (stereo not drawn)	436	12.2% (inactive)	-4.6% (inactive)	97.2%	-7.5% (inactive)	120%	-0.566 (inactive)	1.5e-06 (inactive)	0.00556 (inactive)	14.1% (inactive)	30.8% (inactive)
CC(C)NC(=O)NC(=O)COc1cccc2c1OC(C)(C)C2	749	-10.1% (inactive)	-13.5% (inactive)	105%	-16.4% (inactive)	100%	-0.556 (inactive)	-2.9e-05 (inactive)	0.00684 (inactive)	17.1% (inactive)	29.7% (inactive)
